Assay [1] concerns the target T1, Histidine-rich protein PFHRP-II (Plasmodium falciparum) (UniProt P05227).
T1 sequence (whole entry): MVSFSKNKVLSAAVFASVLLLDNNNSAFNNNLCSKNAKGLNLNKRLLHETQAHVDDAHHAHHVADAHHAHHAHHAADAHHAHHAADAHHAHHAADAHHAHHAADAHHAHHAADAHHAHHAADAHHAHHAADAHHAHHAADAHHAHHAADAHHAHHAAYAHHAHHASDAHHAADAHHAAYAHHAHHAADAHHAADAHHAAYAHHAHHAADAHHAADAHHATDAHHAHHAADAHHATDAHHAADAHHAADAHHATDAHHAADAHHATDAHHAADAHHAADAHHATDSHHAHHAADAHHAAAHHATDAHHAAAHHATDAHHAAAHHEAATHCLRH
The assay is described as follows: Inhibition of beta-hematin formation assessed as inhibition of flavoprotein polymerization at 5 to 100 mM after 48 hrs. The assay is classed as functional. An outline of the steps: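 Hemin chloride in DMSO is mixed with compound in DMSO (100–5 range), tested in triplicate, with water or DMSO controls. Reaction is started with 0.2 M acetate buffer pH 4.4 and run at 37 °C for 48 h. Pellet is washed twice with DMSO, dissolved in 0.2 N NaOH, diluted 1:2 in 0.1 N NaOH, and read at 405 nm. Result is % inhibition of FP polymerization.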

Assay [2] concerns Plasmodium berghei. Kind of assay: Antimalarial activity as MST against chloroquine-sensitive Plasmodium berghei ANKA infected BALB/c mice (Mus musculus) erythrocytes at 20 mg/kg intraperitoneal dose for 4 days (RVb=11.66+/-1.66 days). It counts as functional.
For assay [3], the system named is Plasmodium berghei. Kind of assay: Antimalarial activity against chloroquine-sensitive Plasmodium berghei ANKA infected BALB/c mice (Mus musculus) erythrocytes at 20 mg/kg intraperitoneal dose for 4 days as parasitaemia.
In assay [4] the test system is Plasmodium berghei. Kind of assay: Antimalarial activity against chloroquine-sensitive Plasmodium berghei ANKA infected BALB/c mice (Mus musculus) erythrocytes at 10 uM after 18 hrs as reduced hemoglobin hydrolysis. It counts as functional. An outline of the steps:
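Trophozoite-rich extract from P. berghei-infected mouse blood (30–50% parasitemia, Percoll-enriched mature forms, saponin-lysed, freeze-thawed) digests native mouse hemoglobin with 10 mM GSH in 0.2 M acetate buffer pH 5.4. Compound is added in DMSO. Incubation is 37 °C for 18 h. Globin 14 kDa band is assessed by SDS-PAGE densitometry against a DMSO control and expressed as % inhibition of hydrolysis.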

For assay [5], the system named is Plasmodium berghei. Kind of assay: Antimalarial activity against chloroquine-sensitive Plasmodium berghei ANKA infected BALB/c mice (Mus musculus) erythrocytes at 20 mg/kg intraperitoneal dose for 4 days.
For assay [6], the system named is Plasmodium berghei. The assay is described as follows: Antimalarial activity as MST against chloroquine-sensitive Plasmodium berghei ANKA infected BALB/c mice (Mus musculus) erythrocytes at 25 mg/kg intraperitoneal dose for 4 days (RVb=11.66+/-1.66 days). It counts as functional.
In assay [7] the test system is Plasmodium berghei. The assay is described as follows: Antimalarial activity as parasitaemia against chloroquine-sensitive Plasmodium berghei ANKA infected BALB/c mice (Mus musculus) erythrocytes at 25 mg/kg intraperitoneal dose for 4 days. The assay is classed as functional. In short, it runs like this: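 Male Balb-C mice infected with 10^6 P. berghei ANKA-infected erythrocytes; n=6. Compound is given as a DMSO stock diluted in 2% saline–Tween 20, ip once daily for 4 days starting 2 h post-infection. Chloroquine is given at 25 mg/kg. Day-4 parasitemia is read from Giemsa smears and survival days are recorded versus untreated controls. Mean ± SEM.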

Calls of active or inactive are those of the source. The rule behind the calls is not given here.

Take `Cc1ccccc1N1c2cc(Cl)ccc2S(=O)(=O)c2c(N)n[nH]c21`: in assay [1], the inhibition – broadly, how much of the control response was suppressed – was below 5%. Besides, the Activity in the assay with Plasmodium berghei [2] stood at 13 days; in the assay on Plasmodium berghei [3], 9.75%. The inhibition at 10 µM with Plasmodium berghei [4] worked out at 92.3%. Also, the result in the assay with Plasmodium berghei [5] was inactive.

On to `COc1cccc(N2c3ccc(Cl)cc3S(=O)(=O)c3c(N)nc(N)nc32)c1`, for which, in assay [1], the inhibition is below 5%. This molecule yielded an inhibition at 10 µM with Plasmodium berghei [4] of 0%.

As for `Nc1nc(N)c2c(n1)N(c1ccc(Cl)c(Cl)c1)c1ccc(Cl)cc1S2(=O)=O`, the inhibition in assay [1] was below 5%. In addition, at 10 µM the inhibition in the assay on Plasmodium berghei [4] was 0%.

For `Nc1n[nH]c2c1S(=O)(=O)c1cc(Cl)ccc1N2c1ccc(Cl)c(Cl)c1`, in assay [1], the inhibition was below 5%. The molecule also returned an inhibition at 10 µM with Plasmodium berghei [4] of 0%.

As for `Cc1ccc(N2c3cc(Cl)ccc3S(=O)(=O)c3c(N)nc(N)nc32)cc1`, the inhibition in assay [1] is below 5%. Moreover, in the assay with Plasmodium berghei [4], the inhibition at 10 µM came out at 50.1%.

As for `Nc1n[nH]c2c1S(=O)(=O)c1ccc(Cl)cc1N2c1ccc(Br)cc1`, the inhibition in assay [1] was below 5%. Further, the inhibition at 10 µM with Plasmodium berghei [4] came out at 26.7%.

As for `Nc1n[nH]c2c1S(=O)(=O)c1ccc(Cl)cc1N2c1cccc(Cl)c1`, the inhibition in assay [1] came to 85.4%. The values for the Activity in the assay with Plasmodium berghei [2] and in the assay on Plasmodium berghei [3] were 12.5 days and 10.33%, respectively. The same molecule yielded an inhibition at 10 µM with Plasmodium berghei [4] of 58.9%.

Take `Nc1nc(N)c2c(n1)N(c1ccccc1)c1cc(Cl)ccc1S2(=O)=O`: the inhibition in assay [1] was below 5%. The Activity in the assay with Plasmodium berghei [2] was found to be 10.8 days; in the assay on Plasmodium berghei [3] it was 12.7%. The inhibition at 10 µM in the assay with Plasmodium berghei [4] was 83.7%.

In the case of `CC(C)CC(=O)N[C@H](C(=O)N[C@H](C(=O)N[C@@H](CC(C)C)[C@@H](O)CC(=O)N[C@@H](C)C(=O)N[C@@H](CC(C)C)[C@@H](O)CC(=O)O)C(C)C)C(C)C` [PEPSTATIN], 10 µM produced 92.9% inhibition with Plasmodium berghei [4].

In the case of `COc1ccc(N2c3ccc(Cl)cc3S(=O)(=O)c3c(N)nc(N)nc32)cc1`, in assay [1], the inhibition is below 5%. The molecule further came in with an inhibition at 10 µM in the assay on Plasmodium berghei [4] of 0%.

Consider `Nc1nc(N)c2c(n1)N(c1ccc(Br)cc1)c1cc(Cl)ccc1S2(=O)=O`, for which the inhibition in assay [1] is below 5%. In the assay on Plasmodium berghei [4], 10 µM produced 49% inhibition.

`CC(=O)N[C@@H](CC(C)C)C(=O)N[C@@H](CC(C)C)C(=O)N[C@H](C=O)CCCNC(=N)N` [LEUPEPTIN] returned an inhibition at 10 µM in the assay on Plasmodium berghei [4] of 89.1%.

With `Nc1n[nH]c2c1S(=O)(=O)c1ccc(Cl)cc1N2c1ccc(Cl)cc1`, in assay [1], the inhibition is below 5%. In addition, at 10 µM the inhibition with Plasmodium berghei [4] was 55.8%.

Consider `COc1cccc(N2c3cc(Cl)ccc3S(=O)(=O)c3c(N)n[nH]c32)c1`, for which, in assay [1], the inhibition was below 5%. In the assay on Plasmodium berghei [4], testing at 10 µM gave an inhibition of 47.3%.

With `Nc1nc(N)c2c(n1)N(c1ccccc1)c1ccc(Cl)cc1S2(=O)=O`, the inhibition in assay [1] was below 5%. Also, in the assay on Plasmodium berghei [4], the inhibition at 10 µM amounted to 0%.

`Nc1nc(N)c2c(n1)N(c1cccc(Cl)c1)c1ccc(Cl)cc1S2(=O)=O`: in assay [1], the inhibition was below 5%. For the same molecule, the inhibition at 10 µM in the assay on Plasmodium berghei [4] is 0%.

For the molecule `Nc1n[nH]c2c1S(=O)(=O)c1ccc(Cl)cc1N2c1ccc(Cl)c(Cl)c1`, the inhibition in assay [1] is below 5%. The molecule also yielded an inhibition at 10 µM in the assay with Plasmodium berghei [4] of 67.6%.

Consider `Cc1ccc(N2c3ccc(Cl)cc3S(=O)(=O)c3c(N)nc(N)nc32)cc1`, for which the inhibition in assay [1] is below 5%. In addition, the inhibition at 10 µM in the assay on Plasmodium berghei [4] came out at 0%.

For `Cc1ccc(N2c3ccc(Cl)cc3S(=O)(=O)c3c(N)n[nH]c32)cc1`, in assay [1], the inhibition was below 5%. In the assay with Plasmodium berghei [4], this molecule showed an inhibition at 10 µM of 0%.

As for `Nc1n[nH]c2c1S(=O)(=O)c1cc(Cl)ccc1N2c1ccccc1`, the inhibition in assay [1] was below 5%. The inhibition at 10 µM with Plasmodium berghei [4] was 0%.

Regarding `CCN(CC)CCCC(C)Nc1ccnc2cc(Cl)ccc12` (configuration not stated) [CHLOROQUINE], the Activity with Plasmodium berghei [6] is 30 days; in the assay with Plasmodium berghei [7] it was 1.3%. In the assay with Plasmodium berghei [4], this molecule displayed an inhibition at 10 µM of 24.1%.

`Cc1ccccc1N1c2ccc(Cl)cc2S(=O)(=O)c2c(N)nc(N)nc21`: in assay [1], the inhibition was below 5%. Further, the inhibition at 10 µM in the assay on Plasmodium berghei [4] was found to be 0%.

As for `COc1ccc(N2c3cc(Cl)ccc3S(=O)(=O)c3c(N)n[nH]c32)cc1`, the inhibition in assay [1] is below 5%. Further, the inhibition at 10 µM with Plasmodium berghei [4] was 54.8%.

In the case of `Cc1ccc(C)c(N2c3ccc(Cl)cc3S(=O)(=O)c3c(N)n[nH]c32)c1`, the inhibition in assay [1] is below 5%. For the same molecule, in the assay with Plasmodium berghei [4], testing at 10 µM gave an inhibition of 0%.

In the case of `Nc1nc(N)c2c(n1)N(c1ccc(Cl)cc1)c1ccc(Cl)cc1S2(=O)=O`, the inhibition in assay [1] is below 5%. The molecule further displayed an inhibition at 10 µM in the assay with Plasmodium berghei [4] of 0%.

On to `Nc1nc(N)c2c(n1)N(c1ccc(Cl)c(Cl)c1)c1cc(Cl)ccc1S2(=O)=O`, for which the inhibition in assay [1] was below 5%. In the assay on Plasmodium berghei [4], this molecule came in with an inhibition at 10 µM of 76%.

For the molecule `Cc1ccc(C)c(N2c3ccc(Cl)cc3S(=O)(=O)c3c(N)nc(N)nc32)c1`, the inhibition in assay [1] was below 5%. In the assay on Plasmodium berghei [4], this molecule gave an inhibition at 10 µM of 0%.

Turning to `Cc1ccc(C)c(N2c3cc(Cl)ccc3S(=O)(=O)c3c(N)nc(N)nc32)c1`, the inhibition in assay [1] is below 5%. This molecule also gave an inhibition at 10 µM with Plasmodium berghei [4] of 64.6%.

For `Nc1nc(N)c2c(n1)N(c1cccc(Cl)c1)c1cc(Cl)ccc1S2(=O)=O`, in assay [1], the inhibition was below 5%. The inhibition at 10 µM with Plasmodium berghei [4] is 0%.

On to `Nc1n[nH]c2c1S(=O)(=O)c1cc(Cl)ccc1N2c1ccc(Br)cc1`, for which the inhibition in assay [1] was below 5%. In the assay on Plasmodium berghei [4], this molecule gave an inhibition at 10 µM of 0%.

For the molecule `COc1cccc(N2c3ccc(Cl)cc3S(=O)(=O)c3c(N)n[nH]c32)c1`, in assay [1], the inhibition is below 5%. The molecule also registered an inhibition at 10 µM in the assay with Plasmodium berghei [4] of 0%.

`Cc1ccccc1N1c2ccc(Cl)cc2S(=O)(=O)c2c(N)n[nH]c21`: the inhibition in assay [1] was below 5%. Also, the inhibition at 10 µM in the assay on Plasmodium berghei [4] worked out at 0%.

On to `Cc1ccc(N2c3cc(Cl)ccc3S(=O)(=O)c3c(N)n[nH]c32)cc1`, for which, in assay [1], the inhibition was below 5%. In the assay on Plasmodium berghei [4], this molecule had an inhibition at 10 µM of 78.8%.

Turning to `Nc1n[nH]c2c1S(=O)(=O)c1cc(Cl)ccc1N2c1cccc(Cl)c1`, the inhibition in assay [1] was below 5%. This molecule also yielded an inhibition at 10 µM with Plasmodium berghei [4] of 0%.

For `Cc1ccccc1N1c2cc(Cl)ccc2S(=O)(=O)c2c(N)nc(N)nc21`, in assay [1], the inhibition was below 5%. The same molecule gave an inhibition at 10 µM with Plasmodium berghei [4] of 72.6%.

For the molecule `Nc1nc(N)c2c(n1)N(c1ccc(Cl)cc1)c1cc(Cl)ccc1S2(=O)=O`, the inhibition in assay [1] is below 5%. Also, the inhibition at 10 µM with Plasmodium berghei [4] is 67.2%.

Turning to `COc1cccc(N2c3cc(Cl)ccc3S(=O)(=O)c3c(N)nc(N)nc32)c1`, the inhibition in assay [1] is below 5%. This molecule also registered an inhibition at 10 µM with Plasmodium berghei [4] of 56.3%.

For `Nc1nc(N)c2c(n1)N(c1ccc(Br)cc1)c1ccc(Cl)cc1S2(=O)=O`, the inhibition in assay [1] was below 5%. For the same molecule, in the assay on Plasmodium berghei [4], the inhibition at 10 µM was found to be 0%.

As to `COc1ccc(N2c3ccc(Cl)cc3S(=O)(=O)c3c(N)n[nH]c32)cc1`, the inhibition in assay [1] was below 5%. In addition, the inhibition at 10 µM with Plasmodium berghei [4] stood at 0%.

As to `Nc1n[nH]c2c1S(=O)(=O)c1cc(Cl)ccc1N2c1ccc(Cl)cc1`, the inhibition in assay [1] is below 5%. The same molecule displayed an inhibition at 10 µM in the assay on Plasmodium berghei [4] of 0%.

Regarding `Nc1n[nH]c2c1S(=O)(=O)c1ccc(Cl)cc1N2c1ccccc1`, the inhibition in assay [1] is below 5%. For the same molecule, at 10 µM the inhibition in the assay with Plasmodium berghei [4] was 76.4%.

With `Cc1ccc(C)c(N2c3cc(Cl)ccc3S(=O)(=O)c3c(N)n[nH]c32)c1`, in assay [1], the inhibition was below 5%. In the assay on Plasmodium berghei [4], this molecule yielded an inhibition at 10 µM of 69.4%.

Turning to `COc1ccc(N2c3cc(Cl)ccc3S(=O)(=O)c3c(N)nc(N)nc32)cc1`, in assay [1], the inhibition is below 5%. This molecule also showed an inhibition at 10 µM in the assay with Plasmodium berghei [4] of 40.9%.

The values are drawn from ChEMBL document CHEMBL1137713, “Synthesis and antimalarial activity of pyrazolo and pyrimido benzothiazine dioxide derivatives” (2009).
